# Source: PubChem
# Shown is part of a subset that was picked to be rich in hits.
# HUVEC inhibit: inhibitors of HUVEC proliferation, primary screen, cell-based, 384-well | CellTiter-Glo luminescence, 72 h; stronger effect = lower value | viability, % at 10 µM (by protocol) | 86,000 tested, 1.1% active | AID 648, 2007;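 active = viability at or below 30%; inactive = viability above 30%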;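 note: 100% = median luminescence of DMSO-only cell control wells on each plate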
# Fibroblast inh: antiproliferative effect on LL 47 fibroblasts – human, LL 47 cells, CellTiter-Glo luminescence, primary screen; LL 47 human lung fibroblast viability, ATP luminescence; stronger effect = lower value; viability, % at 10 µM; 85,000 tested, 1.1% active;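 active = viability at or below 50% in the single dose screen; inactive = viability above 50%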;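 note: compound exposure lasted 72 h before the ATP readout; 100% = median luminescence of untreated cell-only wells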
#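 Benchmarks: Cell-only wells, no compound | Test system: LL 47 human lung fibroblasts, passage 12 or lower | Input: 1,150 cells/well | Measured by: CellTiter-Glo luminescence measuring cellular ATP | Medium: IMEM, 15% FBS supplement | Schedule: Overnight attachment after seeding, then 72 h compound exposure at 37 °C | Doses: Compound addition at 0.1% DMSO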
# H69AR inhibit: proliferation blockers of H69AR lung cancer cells, primary screen, cell-based, human, 86K library. H69AR lung tumor viability, ATP luminescence, 72 h; stronger effect = lower value. viability, % at 10 µM. 85,000 tested, 6% active. AID 598, 2007;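 active = viability at or below 40%; inactive = viability above 40%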;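 note: multidrug resistant small cell line overexpressing MRP-1 efflux transporter; 100% = mean luminescence of untreated control wells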
# HCT116 bCat-KO: primary screen for growth suppressors in beta-catenin knockout HCT116 cells (colon tumor, human). 140,000 tested, 1.5% active. HCT116 beta-catenin knockout viability, CellTiter-Glo, 60 h; stronger effect = lower value. viability, % at 10 µM;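 active = viability at or under a set limit, the compound median less 4 SD, cut at about 6% in these data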;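 note: 0% = Hyamine 1622 control at 20 µM and 100% = untreated cell control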
# PTEN del growth: growth suppression of PTEN-null HCT116, primary screen, cell-based, CellTiter-Glo | HCT116 PTEN-null viability, 60 h; stronger effect = lower value | AID 827, 2007 | viability, % at 10 µM | 140,000 tested, 1.2% active;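 active = viability at or below a set limit, 4 SD under the median of all tested compounds, cut at about 3.7% in these data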;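 note: PTEN knockout HCT116 line with beta catenin targeted HCT116 as companion control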
# The depositor's hits bear a star; / = no result shown.
SMILES,HUVEC inhibit,Fibroblast inh,H69AR inhibit,HCT116 bCat-KO,PTEN del growth
CCOc1ccc(/C=C/C(=O)c2cc(Br)ccc(=O)c2O)cc1,/,/,/,9.0,9.2
CCSC1=N/C(=C\c2ccc(C(=O)O)cc2)C(=O)S1,90.9,99.8,81.8,96.3,100.9
COc1ccc(/C=C2\CCCC3C2=NN(C(=O)c2scnc2C)C3c2ccc(OC)c(OC)c2)cc1OC (stereo unspecified),/,/,/,52.3,45.1
CSc1nc(C)cc(OCC(=O)N/N=C/c2ccccc2O)n1,/,/,/,15.7,23.2
CCOC(=O)c1ccccc1NC(=O)CN(c1ccccc1)S(=O)(=O)N(C)C,81.1,97.8,38.1*,64.6,70.1
O=C(NCCC1=CCCCC1)C(=O)NCC(c1ccco1)N1CCN(c2ccccc2F)CC1 (stereo unspecified),/,/,/,34.8,28.2
Cc1nnc2sc(-c3ccc(NC(=O)c4cccnc4)cc3)nn12,98.7,102.7,10.1*,/,/
O=C(Oc1nsnc1N1CCOCC1)N(c1ccccc1)c1ccccc1,93.3,/,83.8,82.2,80.5
COCCNC(=O)c1noc2c1CCc1cc(OC)ccc1-2,109.7,107.0,102.8,100.3,95.7
CCOc1ccc2nc(NC(=O)CSc3nc4c(c(=O)n(C)c(=O)n4C)n3C(C)C)sc2c1,8.9*,100.5,30.1*,59.8,55.6
C=C(C)C(=O)OC1(C(F)(F)F)Oc2cc(C)ccc2NC1=O (stereo unspecified),15.0*,17.4*,1.5*,106.4,97.4
O=S(=O)(NC1CC1)c1ccc(S(=O)(=O)N2CCCC3(CCCCC3)C2)cc1,60.5,58.6,31.7*,94.3,83.9
CCOC(=O)COc1ccc(S(=O)(=O)Nc2ccc(C)cc2)cc1,10.8*,15.8*,93.8,97.3,92.5
CCCCCn1c(CN2CCN(c3cccc(Cl)c3)CC2)nc2c1c(=O)[nH]c(=O)n2C,64.0,83.6,38.6*,60.0,48.3
Cc1csc2ncc(C(=O)Nc3ccccc3F)c(=O)n12,81.2,92.9,70.5,/,/
C/C(CC(=O)Nc1cccnc1)=N\NC(=O)C(=O)Nc1cccc(C)c1,/,/,/,110,101
O=C(CN1CCCN(S(=O)(=O)c2ccc(Br)cc2)CC1)Nc1ccc2c(c1)OCO2,89.0,92.8,11.8*,74.8,74.3
Cc1ccc(/C=N/Nc2ncc(Cl)cc2Cl)s1,62.0,47.5*,49.6,36.2,41.3
COc1cc(OC)nc(Oc2ccccc2C(=O)Oc2cccc(C)c2)n1,/,/,/,100.5,94.8
CCN(Cc1nc2ccccc2c(=O)[nH]1)Cc1nc2cc(OC)c(OC)cc2c(=O)[nH]1,92.9,103.3,14.7*,97.1,99.7
COc1cc(C(=O)N2CCN(c3ccc([N+](=O)[O-])cc3)CC2)ccc1OCc1c(C)noc1C,110.2,98.7,38.3*,67.1,70.5
Cc1ccccc1OCCNC(=O)/C=C/c1ccccc1,/,/,/,89.7,96.4
Cc1ccc(C(=O)C(c2ccccc2)N2Cc3ccccc3C2=N)cc1 (stereo unspecified),/,/,/,77.8,77.8
COc1ccc(CCNC(=O)C2CCN(Cc3nc(-c4ccccc4F)oc3C)CC2)cc1OC,101.8,103.8,90.0,59.5,63.3
CN1CC(=O)NC1=NC(=O)c1cc(F)c(F)cc1Cl,99.7,99.0,95.0,88.0,95.4
SMILES,HUVEC inhibit,Fibroblast inh,H69AR inhibit,HCT116 bCat-KO,PTEN del growth
Cc1ccccc1Oc1cc(-n2ncc(Cl)c(Cl)c2=O)ncn1,/,/,/,1.6*,1.9*
Cc1ccc(NC(=O)CSc2nnc([C@@H]3CCCN3C(=O)OC(C)(C)C)o2)c(C)c1,98.7,103.4,34.9*,99.4,104.9
CCOC(CNc1c([N+](=O)[O-])c(=O)n(C)c(=O)n1C)OCC,/,/,/,94.1,94.4
Cc1ccccc1C(=O)N/N=C/c1ccc([N+](=O)[O-])s1,7.2*,63.8,21.2*,3.6*,2.6*
CCOC(=O)C1C(=O)C=C(c2cccc(NS(C)(=O)=O)c2)CC1c1ccco1 (stereo unspecified),69.4,86.2,37.0*,70.3,68.1
COc1ccc(-c2cnnc(N/N=C/c3ccc(O)c(OC)c3)n2)cc1,/,/,/,34.1,34.0
Cc1ccc(NC(=O)CCCN2C(=O)/C(=C/C=C/c3ccccc3)SC2=S)cc1,/,/,/,6.5,2.4*
COc1ccc(NC(=O)c2cc(S(=O)(=O)N(Cc3ccccc3)c3ccccc3)ccc2Cl)cn1,/,/,/,67.2,63.9
CC(C)(O)C#Cc1ccc(C(=O)NCc2ccccc2F)cc1,/,/,/,85.8,99.7
Cc1ccc(S(=O)(=O)N2CCCCC2)cc1NC(=O)COC(=O)Cc1cccc(C(F)(F)F)c1,/,/,/,94.2,95.8
Cc1ccc(-c2nnc(SCC(=O)Nc3ccccc3F)o2)cc1,69.9,49.2*,63.6,37.6,42.4
COc1ccc(CC(=O)NCc2cn3ccsc3n2)cc1,102.3,98.0,1.0*,92.3,97.8
CCOc1cc2[nH]c(=S)n(CCC(=O)N3CCc4ccccc4C3)c(=O)c2cc1OCC,76.8,78.4,28.5*,53.5,48.6
Cc1cc(C=O)c(C)n1-c1ccc(Oc2ccc([N+](=O)[O-])cn2)cc1,/,/,/,73.2,65.6
CCc1cccc2c(C(=O)Cn3nnc(-c4ccc(OC)c(OC)c4)n3)c[nH]c12,80.4,92.6,39.3*,95.3,85.7
C=CCc1ccc(OCC(O)COc2ccc(CC=C)cc2OC)c(OC)c1,85.2,99.5,34.6*,67.7,64.3
COc1ccc(-c2c[n+]3c4n2CCCCC4=C(c2ccccc2)C3)cc1,46.9,35.9*,47.7,3.8*,3.5*
COC(=O)C1=C(C)NC2=C(C(=O)CC(c3cccs3)C2)C1c1ccsc1 (stereo unspecified),71.3,68.8,23.6*,50.9,37.5
Oc1ccc(COCc2ccccc2)c2cccnc12,49.4,14.2*,1.6*,3.9*,2.3*
COc1ccc2c(c1)c(=O)oc1cc(OCC(=O)NC3CCCCC3)ccc12,66.2,105.0,19.1*,94.7,79.8
OC1(c2cccc(C(F)(F)F)c2)CCN(c2ncnc3c2[nH]c2ccc(F)cc23)CC1,6.4*,61.5,2.4*,6.4,2.6*
Cc1cc(Cl)c(OCCCCN2CCOCC2)c(Br)c1,/,/,/,78.3,93.1
Cc1ccccc1-c1nc2sc3c(c2c(=O)n1N)CCCC3,93.2,89.5,43.8,86.1,87.7
O=C(c1cc(-c2ccco2)nc2ccccc12)N1CCN(c2ccc(F)cc2)CC1,/,/,/,93.0,85.7
CC(C)Cn1c(C(C)C)nc([N+](=O)[O-])c1S(=O)(=O)c1ccc(F)cc1,/,/,/,2.1*,2.4*
CCOc1cc(/C=N/NC(=O)Cn2nc([N+](=O)[O-])cc2C)cc(Br)c1OCc1ccccc1F,29.7*,50.8,8.3*,18.9,13.1
Nc1nc(-c2ccccc2)nc2sc3c(c12)CCCC3,/,/,/,68.9,63.6
